Common to all, as to type: functional
The species named for experiment [1] is Mus musculus. Description: Tested for antibody response in mice injected with various Hepatitis B Vaccine at 50 ug/dose in experiment 1. Put shortly: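 Female 5-week-old ICR mice, groups of 20, injected subcutaneously with 0.5 mL holding 1.25 μg aqueous hepatitis B vaccine (plasma-derived) mixed with 50 μg analogue in PBS (pH 7.5). Controls were aqueous vaccine alone and alum-adsorbed vaccine at 1.25 μg. Mice bled from vena cava at 6 weeks. Anti-HBs measured by radioimmunoassay; geometric mean titer reported as reciprocal serum dilution, plus responder count.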

For experiment [2], the species on record is Mus musculus. Kind of experiment: Tested for antibody response of mice injected with Bovine serum Albumin(BSA) at 5 ug/dose in experiment 1.
For experiment [3], the species on record is Mus musculus. Kind of experiment: Tested for antibody response of mice injected with Bovine serum Albumin(BSA) at 5 ug/dose in experiment 5. Put shortly: (§1)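 Female ICR/Ha mice, 5–6 weeks old, groups of six, given one subcutaneous injection between the shoulders of 0.25 mL PBS containing 100 μg BSA monomer plus analogue (dissolved or sonicated). Boosted at day 21 with 100 μg BSA alone, bled at day 31. Anti-BSA passive hemagglutination was run on sheep-RBC-adsorbed sera with twofold dilutions on BSA-coated sheep cells. Result is the group geometric mean reciprocal titer.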

The species entered for experiment [4] is Mus musculus. Kind of experiment: Tested for antibody response of mice injected with Bovine serum Albumin(BSA) at 50 ug/dose in experiment 1. Summed up: as §1
The species named for experiment [5] is Mus musculus. Description: Tested for antibody response of mice injected with Bovine serum Albumin(BSA) at 50 ug/dose in experiment 5.
For experiment [6], the species on record is Mus musculus. Kind of experiment: Tested for antibody response of mice injected with Bovine serum Albumin(BSA) at 5 ug/dose in experiment 6. Put shortly:
as §1

For experiment [7], the species on record is Mus musculus. Description: Tested for antibody response of mice injected with Bovine serum Albumin(BSA) at 50 ug/dose in experiment 6.
The species named for experiment [8] is Mus musculus. Kind of experiment: Tested for antibody response of mice injected with Bovine serum Albumin(BSA) at 50 ug/dose in experiment 2. Summed up:
as §1

The species entered for experiment [9] is Mus musculus. Kind of experiment: Tested for antibody response of mice injected with Bovine serum Albumin(BSA) at 50 ug/dose in experiment 3. Put shortly: as §1
The species entered for experiment [10] is Mus musculus. Description: Tested for antibody response of mice injected with Bovine serum Albumin(BSA) at 50 ug/dose in experiment 4.

With `CCCCCCCCCCCCCCCCCC(=O)OCC(OC(C)=O)C1OC(O)C(NC(C)=O)C1OC(C)C(=O)N[C@@H](C)C(=O)NC(CCC(=O)O)C(N)=O` (stereo not given in full), the Geometric mean in the experiment filed under Mus musculus [1] is 69.6; in the experiment filed under Mus musculus [2], 28.12; in the experiment filed under Mus musculus [3] it was 107.76; in the experiment filed under Mus musculus [4], 1408.52; in the experiment listed under Mus musculus [5], 215.51.
On to `COC1OC(C(O)CO)C(OC(C)C(=O)N[C@@H](C)C(=O)NC(CCC(=O)O)C(N)=O)C1NC(C)=O` (stereo not given in full), for which the Geometric mean in the experiment filed under Mus musculus [2] and in the experiment filed under Mus musculus [4] was 10.7 in each case.
As for `CCCCCCCCCCCCCCCCCC(=O)NCC1OC(O)C(NC(C)=O)C(O[C@H](C)C(=O)N[C@@H](C)C(=O)NC(CCC(=O)O)C(N)=O)C1O` (stereo not given in full), the Geometric mean in the experiment listed under Mus musculus [2] and in the experiment filed under Mus musculus [4] was less than 3 throughout.
With `CC(=O)NCC1OC(O)C(NC(C)=O)C(O[C@H](C)C(=O)N[C@@H](C)C(=O)NC(CCC(=O)O)C(N)=O)C1O` (stereo not given in full), the Geometric mean is 6.17 in the experiment filed under Mus musculus [2] and 7.78 in the experiment filed under Mus musculus [4].
With `CC(=O)NC1C(O)OC(COC(C)=O)C(OC(C)=O)C1O[C@H](C)C(=O)N[C@@H](C)C(=O)NC(CCC(=O)O)C(N)=O` (stereo not given in full), the Geometric mean stood at 4.36 in the experiment filed under Mus musculus [2] and 384 in the experiment listed under Mus musculus [4].
In the case of `CCCCCCCCCCCCCCCCCCCCCC(=O)OC(C)(C)C(=O)OCC1OC(O)C(NC(C)=O)C(O[C@H](C)C(=O)N[C@@H](C)C(=O)NC(CCC(=O)O)C(N)=O)C1O` (stereo not given in full), the Geometric mean in the experiment filed under Mus musculus [2] came to 431; in the experiment listed under Mus musculus [6] it was 823.12; in the experiment listed under Mus musculus [4], 768; in the experiment listed under Mus musculus [7] it was 716.57.
As to `CCCCCCCCCCCCCCCCCCCCCC(=O)OC(C)(C)C(=O)OCC(OC(C)=O)C1OC(O)C(NC(C)=O)C1OC(C)C(=O)N[C@@H](C)C(=O)NC(CCC(=O)O)C(N)=O` (stereo not given in full), the values for the Geometric mean in the experiment listed under Mus musculus [1], in the experiment listed under Mus musculus [2] and in the experiment listed under Mus musculus [4] were 303.6, 543.06 and 215.51, respectively.
As for `CCCCCCCCCCCCCCCCCC(=O)OCC1OC(O)C(NC(C)=O)C(O[C@H](C)C(=O)N[C@@H](C)C(=O)NC(CCC(=O)O)C(N)=O)C1O` (stereo not given in full), the Geometric mean came to 271.53 in the experiment listed under Mus musculus [2] and 995.97 in the experiment filed under Mus musculus [4].
As to `CC(=O)NC1C(O)OC(C(COC(C)=O)OC(C)=O)C1OC(C)C(=O)N[C@@H](C)C(=O)NC(CCC(=O)O)C(N)=O` (stereo not given in full), the Geometric mean in the experiment filed under Mus musculus [1] worked out at 38.1; in the experiment listed under Mus musculus [2], 31.12; in the experiment filed under Mus musculus [6], 13.08; in the experiment listed under Mus musculus [4], 271.53; in the experiment filed under Mus musculus [7], 113.49.
Take `CC(=O)N[C@H]1C(O)O[C@H](CO)[C@@H](O)[C@@H]1O[C@H](C)C(=O)N[C@@H](C)C(=O)N[C@H](CCC(=O)O)C(N)=O` (stereo not given in full) [MURAMYL DIPEPTIDE]: the Geometric mean in the experiment listed under Mus musculus [2] is on record as 28.12; in the experiment listed under Mus musculus [3] it was less than 3; in the experiment filed under Mus musculus [4] it was 592.21; in the experiment filed under Mus musculus [8] it was 215.51; in the experiment filed under Mus musculus [9], 241.9; in the experiment listed under Mus musculus [10] it was 1536. In addition, the Geometric mean was 179.14 in the experiment listed under Mus musculus [7] and 28.26 in the experiment filed under Mus musculus [5].

For the origin of these results see ChEMBL document CHEMBL1122124, “Synthesis and immunoadjuvant activities of 2-acetamido-5-O-acetyl-6-O-acyl-2-deoxy-3-O-[(R)-2-propionyl-L-alanyl-D- isoglutamine]-D-glucofuranoses as potential prodrug forms of 6-O-Acyl Derivatives of N-acetylmuramyl dipeptide” (1982).
